Values after ≈ are worked out from the molar mass of the structure shown. Active and inactive are the calls of the source. No cut-off for these calls is given here.
Legend:
A549 [1] = assay: Cytotoxicity against human A549 cells assessed as loss of adhered cells at 5 ug/ml after 24 hrs by MTS assay; type: cell-based; details: a549, 24 h
In short: (§1)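 A549 lung epithelial cells or primary human dermal fibroblasts exposed 24 h to peptide (15.62–250 µg/ml, dissolved fresh in culture medium). Nocodazole (5 µg/ml in DMSO) served as toxicity control, with 0.1% v/v DMSO as vehicle control. Metabolic activity was read by MTS viability assay. Data are from three independent triplicate experiments, given as mean ± SEM.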

[2] = Cytotoxicity against human primary HDF assessed as loss of adhered cells at 5 ug/ml after 24 hrs by MTS assay; type: cell-based; in short: as §1
Staphylococcus aureus [3] = assay: Antibacterial activity against methicillin-resistant Staphylococcus aureus ATCC 33591 after 24 hrs; type: functional; details: ATCC 33591, 24 h
Oryctolagus cuniculus = assay: Toxicity in New Zealand white rabbit corneal-damage model assessed as effect on wound healing at 0.3% administered 4 times a day tropically for 10 days by fluorescein staining-based slit-lamp biomicroscopy; details: in vivo, topical_or_ocular, 240 h
In short: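 Rabbit cornea circularly debrided, then 50 µl of 0.3% (w/v) peptide applied topically 4 times/day. Vehicle (PBS) served as control, 2 eyes PBS versus 4 eyes treated. Re-epithelialization and wound closure followed over time by fluorescein staining and slit-lamp biomicroscopy.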

[4] = tested on: Staphylococcus saprophyticus; assay: Antibacterial activity against Staphylococcus saprophyticus ATCC BAA 750 after 24 hrs; type: functional; details: ATCC BAA 750, 24 h
[5] = tested on: Staphylococcus saprophyticus; assay: Antibacterial activity against Staphylococcus saprophyticus ATCC 15305 after 24 hrs; type: functional; details: ATCC 15305, 24 h
[6] = tested on: Staphylococcus saprophyticus; assay: Antibacterial activity against Staphylococcus saprophyticus ATCC 49453 after 24 hrs; type: functional; details: ATCC 49453, 24 h
[7] = tested on: Staphylococcus saprophyticus; assay: Antibacterial activity against Staphylococcus saprophyticus ATCC 49907 after 24 hrs; type: functional; details: ATCC 49907, 24 h
Enterococcus faecalis [8] = assay: Antibacterial activity against vancomycin-resistant Enterococcus faecalis isolate 1001 after 24 hrs; type: functional; details: isolate 1001, 24 h
Enterococcus faecalis [9] = assay: Antibacterial activity against vancomycin-resistant Enterococcus faecalis isolate 1002 after 24 hrs; type: functional; details: isolate 1002, 24 h
Enterococcus faecalis [10] = assay: Antibacterial activity against vancomycin-resistant Enterococcus faecalis isolate 1004 after 24 hrs; type: functional; details: isolate 1004, 24 h
Enterococcus faecalis [11] = assay: Antibacterial activity against vancomycin-resistant Enterococcus faecalis isolate 1008 after 24 hrs; type: functional; details: isolate 1008, 24 h
Enterococcus faecalis [12] = assay: Antibacterial activity against vancomycin-resistant Enterococcus faecalis ATCC 700802 after 24 hrs; type: functional; details: ATCC 700802, 24 h
Enterococcus faecalis [13] = assay: Antibacterial activity against vancomycin-resistant Enterococcus faecalis ATCC 29212 after 24 hrs; type: functional; details: ATCC 29212, 24 h
Staphylococcus aureus [14] = assay: Antibacterial activity against methicillin-resistant Staphylococcus aureus ATCC 700699 after 24 hrs; type: functional; details: ATCC 700699, 24 h
Staphylococcus aureus [15] = assay: Antibacterial activity against methicillin-resistant Staphylococcus aureus isolate 42412 after 24 hrs; type: functional; details: isolate 42412, 24 h
Staphylococcus aureus [16] = assay: Antibacterial activity against methicillin-resistant Staphylococcus aureus isolate 21455 after 24 hrs; type: functional; details: isolate 21455, 24 h
Staphylococcus aureus [17] = assay: Antibacterial activity against methicillin-resistant Staphylococcus aureus isolate 1003 after 24 hrs; type: functional; details: isolate 1003, 24 h
Staphylococcus aureus [18] = assay: Antibacterial activity against Staphylococcus aureus ATCC 29213 after 24 hrs; type: functional; details: ATCC 29213, 24 h
[19] = tested on: Staphylococcus epidermidis; assay: Antibacterial activity against Staphylococcus epidermidis 12228 after 24 hrs; type: functional; details: Staphylococcus epidermidis, 12228, 24 h
Bacillus cereus = assay: Antibacterial activity against Bacillus cereus ATCC 11788 after 24 hrs; type: functional; details: ATCC 11788, 24 h
Staphylococcus aureus [20] = assay: Bactericidal activity against Staphylococcus aureus ATCC 29213 after 24 hrs; type: functional
Staphylococcus aureus [21] = assay: Bactericidal activity against Staphylococcus aureus 4299 after 24 hrs; type: functional
Staphylococcus aureus [22] = assay: Bactericidal activity against methicillin-resistant Staphylococcus aureus ATCC 700699 after 24 hrs; type: functional
Staphylococcus aureus [23] = assay: Bactericidal activity against methicillin-resistant Staphylococcus aureus isolate 21455 after 24 hrs; type: functional
Staphylococcus aureus [24] = assay: Ratio of MBC to MIC for Staphylococcus aureus ATCC 29213; type: functional
Staphylococcus aureus [25] = assay: Ratio of MBC to MIC for Staphylococcus aureus 4299; type: functional
Pseudomonas aeruginosa = assay: Antibacterial activity against Pseudomonas aeruginosa after 24 hrs; type: functional
Staphylococcus aureus [26] = assay: Antibacterial activity against Staphylococcus aureus ATCC 29213 at 5 to 20 times MIC after 24 hrs; type: functional
Staphylococcus aureus [27] = assay: Antibacterial activity against methicillin-resistant Staphylococcus aureus ATCC 33591 at 5 to 20 times MIC after 24 hrs; type: functional
Staphylococcus aureus [28] = assay: Bactericidal activity against Staphylococcus aureus ATCC 29213 assessed as log reduction in bacterial load at 0.5 to 1 ug/ml after 8 hrs by time-kill assay; type: functional
[29] = Cytotoxicity against human A549 cells assessed as cell viability at 15.62 to 250 ug/ml after 24 hrs by MTS assay relative to control; type: cell-based; details: read-out: Activity
In short: (§2)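 Cells exposed 24 h to peptide at 15.62–250 µg/ml, prepared fresh in culture medium from a 500 µg/ml stock. Controls were DMSO (0.1% v/v) or nocodazole (5 µg/ml in DMSO). Metabolic activity was read by MTS viability assay. Mean ± SEM of three independent triplicate experiments.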

[30] = Cytotoxicity against human primary HDF assessed as cell viability at 15.62 to 250 ug/ml after 24 hrs by MTS assay relative to control; type: cell-based; details: primary HDF cells, read-out: Activity; in short: as §2
Staphylococcus aureus [31] = assay: (§3) Antibacterial activity against Staphylococcus aureus ATCC 29213 infected in C57BL6 mouse cornea assessed as decrease in conjunctival chemosis at 0.3% administered tropically 2 times on day 1, 4 times on day 2 and 2 times on day 3 starting from 6 hrs post infection measured 48 hrs post last dose by slit-lamp photography; type: functional
In short: (§4)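 Mouse corneal epithelium scratched with a scalpel, then infected with 15 µl of 6×10⁶ CFU/ml S. aureus ATCC 29213. From 6 h p.i., 15 µl of PBS vehicle, 0.3% w/v peptide in PBS or 0.3% moxifloxacin was applied, 8 doses total. Outcomes were slit-lamp examination, AS-OCT corneal thickness and CFU counts of harvested corneas (mean log₁₀ CFU/tissue ± SEM).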

Staphylococcus aureus [32] = assay: as §3, with “corneal infiltrates” for “conjunctival chemosis”; type: functional; in short: as §4
Staphylococcus aureus [33] = assay: as §3, with “mean corneal thickness” for “decrease in conjunctival chemosis”, “24” for “48”, “AS-OCT method (reference value: 151.7 +/- 12.7 micrometer)” for “slit-lamp photography”; type: functional; in short: as §4
Staphylococcus aureus [34] = assay: as §3, with “mean corneal thickness” for “decrease in conjunctival chemosis”, “AS-OCT method (reference value: 186.2 +/- 17.5 micrometer)” for “slit-lamp photography”; type: functional; in short: as §4
Staphylococcus aureus [35] = assay: Antibacterial activity against Staphylococcus aureus ATCC 29213 infected in C57BL6 mouse cornea assessed as decrease in bacterial load/tissue at 0.3% administered tropically 2 times on day 1, 4 times on day 2 and 2 times on day 3 starting from 6 hrs post infection measured 48 hrs post last dose; type: functional; design: scale not given: the % may be the effect or the level left; in short: as §4
[36] = Cytotoxicity against human primary HDF assessed as cytoskeleton or nuclear disruption at 15.62 to 250 ug/ml after 24 hrs by rhodamine-phalloidin/Hoechst 33342 staining-based fluorescence microscopic method; type: cell-based
In short: (§5)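 After 24 h peptide exposure, cells were fixed and stained with rhodamine-phalloidin (actin), Alexa Fluor 488 anti-α-tubulin and Hoechst 33342 (nuclei). They were then imaged by automated high-content microscopy. Nocodazole (10 µg/ml) served as toxicity control. Representative images shown at 62.5 µg/ml.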

A549 [37] = assay: Cytotoxicity against human A549 cells assessed as cytoskeleton or nuclear disruption at 15.62 to 250 ug/ml after 24 hrs by rhodamine-phalloidin/Hoechst 33342 staining-based fluorescence microscopic method; type: cell-based; details: a549, 24 h; in short: as §5
[38] = Cytotoxicity against human primary HDF assessed as effect on cell morphology at 15.62 to 250 ug/ml after 24 hrs by rhodamine-phalloidin/Hoechst 33342 staining-based fluorescence microscopic method; in short: as §5
A549 [39] = assay: Cytotoxicity against human A549 cells assessed as effect on cell morphology at 15.62 to 250 ug/ml after 24 hrs by rhodamine-phalloidin/Hoechst 33342 staining-based fluorescence microscopic method; details: a549, 24 h; in short: as §5
[40] = tested on: Bacillus subtilis (Bacillus subtilis); assay: Antibacterial activity against Bacillus subtilis ATCC 6633 after 24 hrs; details: ATCC 6633, 24 h

SMILES: COC(=O)Nc1nc2ccc(C(=O)c3cccs3)cc2[nH]1 [NOCODAZOLE]
- Activity (A549 [1]): Toxic
- Activity [2]: Toxic

SMILES: CC[C@@H](C)[C@@H](NC(=O)[C@@H](CCCNC(=N)N)NC(=O)[C@H](CO)NC(=O)[C@@H](NC(=O)[C@@H](Cc1ccccc1)NC)[C@@H](C)CC)C(=O)N[C@H](C(=O)N[C@@H](CO)C(=O)N[C@H]1C(=O)N[C@@H](C)C(=O)N[C@@H](CC(C)C)C(=O)N[C@@H]([C@@H](C)CC)C(=O)O[C@H]1C)[C@@H](C)CC
- MIC (Staphylococcus aureus [3]): 0.125 µg/mL (≈ 0.102 µM)
- Activity (Oryctolagus cuniculus): Non-Toxic
- MIC [4]: < 0.0625 µg/mL
- MIC [5]: < 0.0625 µg/mL
- MIC [6]: < 0.0625 µg/mL
- MIC [7]: < 0.0625 µg/mL
- MIC (Enterococcus faecalis [8]): 0.5 µg/mL (≈ 0.407 µM)
- MIC (Enterococcus faecalis [9]): 1 µg/mL (≈ 0.813 µM)
- MIC (Enterococcus faecalis [10]): 0.25 µg/mL (≈ 0.203 µM)
- MIC (Enterococcus faecalis [11]): 0.5 µg/mL (≈ 0.407 µM)
- MIC (Enterococcus faecalis [12]): 0.5 µg/mL (≈ 0.407 µM)
- MIC (Enterococcus faecalis [13]): 0.5 µg/mL (≈ 0.407 µM)
- MIC (Staphylococcus aureus [14]): 0.25 µg/mL (≈ 0.203 µM)
- MIC (Staphylococcus aureus [15]): 0.0313 µg/mL (≈ 0.0255 µM)
- MIC (Staphylococcus aureus [16]): 0.0313 µg/mL (≈ 0.0255 µM)
- MIC (Staphylococcus aureus [17]): 0.5 µg/mL (≈ 0.407 µM)
- MIC (Staphylococcus aureus [18]): < 0.0625 µg/mL
- MIC [19]: < 0.0625 µg/mL
- MIC (Bacillus cereus): 0.5 µg/mL (≈ 0.407 µM)
- Activity (Staphylococcus aureus [20]): Active
- Activity (Staphylococcus aureus [21]): Active
- Activity (Staphylococcus aureus [22]): Active
- Activity (Staphylococcus aureus [23]): Active
- Ratio (Staphylococcus aureus [24]): <4
- Ratio (Staphylococcus aureus [25]): <4
- Activity (Pseudomonas aeruginosa): inactive
- Activity (Staphylococcus aureus [26]): Active
- Activity (Staphylococcus aureus [27]): Active
- Activity (Staphylococcus aureus [28]): >=2 deltalog10CFU/ml
- viability at 24 h [29]: ≥ 80%
- viability at 24 h [30]: ≥ 80%
- Activity (Staphylococcus aureus [31]): Active
- Activity (Staphylococcus aureus [32]): Active
- Activity (Staphylococcus aureus [33]): 92.3 um
- Activity (Staphylococcus aureus [34]): 121.7 um
- Activity (Staphylococcus aureus [35]): >99%
- Activity [36]: Non-Toxic
- Activity (A549 [37]): Non-Toxic
- Activity [38]: Non-Toxic
- Activity (A549 [39]): Non-Toxic
- MIC [40]: 0.125 µg/mL (≈ 0.102 µM)

Source: ChEMBL document CHEMBL4020828, “Design and Syntheses of Highly Potent Teixobactin Analogues against Staphylococcus aureus, Methicillin-Resistant Staphylococcus aureus (MRSA), and Vancomycin-Resistant Enterococci (VRE) in Vitro and in Vivo” (J Med Chem, 2018)
